Laboratory results as given in article PMC7841779 (ACS Omega, 2021).

Tests used:
[1] = biological target: T1, LHRH receptor (Homo sapiens, UniProt P30968); experiment: LHRH receptor competition assay of 99mTc conjugate, MDA-MB-231; assay type: cell-based; conditions: MDA-MB-231 cells, cotreatment with 100 μg LHRH, 1 μCi, 37 °C, γ counter; n = 3
T1 sequence (P30968 1-328): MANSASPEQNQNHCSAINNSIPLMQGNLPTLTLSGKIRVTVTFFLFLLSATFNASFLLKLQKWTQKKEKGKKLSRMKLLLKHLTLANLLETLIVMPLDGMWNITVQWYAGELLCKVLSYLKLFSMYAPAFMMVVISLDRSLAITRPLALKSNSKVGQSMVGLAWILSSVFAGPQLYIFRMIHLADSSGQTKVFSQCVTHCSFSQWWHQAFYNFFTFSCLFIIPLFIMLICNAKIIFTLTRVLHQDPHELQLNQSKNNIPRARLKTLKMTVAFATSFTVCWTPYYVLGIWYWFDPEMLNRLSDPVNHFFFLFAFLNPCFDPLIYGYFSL
In short: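 MDA-MB-231 cells were grown in DMEM with 5 mM L-glutamine, 1% penicillin/streptomycin and 10% FBS at 37 °C, 5% CO2. Cells were seeded at 2 × 10^5 per well and cultured 48 h. 1 μCi (0.037 MBq) of 99mTc-labelled conjugate was added together with 100 μg LHRH and incubated at 37 °C for 15, 30, 60 and 120 min (n = 3). Cells were washed 3× in PBS, trypsinised and γ-counted. Uptake is % of cell counts over total counts, reported as mean ± SEM.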

[2] = test system: 4T1 cells; experiment: MTT cell viability assay, 4T1; assay type: cell-based, mouse; conditions: highest dose 100 μM, compared to unconjugated [Re(CO)3(H2O)3]+
In short: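 4T1 cells were kept in DMEM with 10% FBS and penicillin/streptomycin at 37 °C, 5% CO2, then seeded at 2000 cells/100 μL. Test compound or free [Re(CO)3(H2O)3]+ was applied at 0.1–100 μM for 24 h. Cells were washed 3× with PBS and grown 48 h in DMEM/10% FBS. MTT was added for 4 h, cells were solubilised with SDS, and absorbance was read at 595 nm.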

[3] = test system: MDA-MB-231 cells; experiment: MTT cell viability assay, MDA-MB-231; assay type: cell-based, human; conditions: highest dose 100 μM, compared to unconjugated [Re(CO)3(H2O)3]+

Substance	cell uptake with LHRH cotreatment (competition) [1]	cytotoxicity at the highest dose [2]	cytotoxicity at the highest dose [3]
^99mTc-Acdien-LHRH: Acdien-LHRH radiolabeled with [99mTc(CO)3]+ from Isolink kit	decrease		
Re-Acdien-peg-LHRH: PEGylated Acdien-peg-LHRH chelated with [Re(CO)3(H2O)3]+		did not induce cytotoxicity	did not induce cytotoxicity
Re-Acdien-LHRH: Acdien-LHRH reacted with equimolar [Re(CO)3(H2O)3]+; nonradioactive rhenium-LHRH conjugate			did not induce cytotoxicity
